One assay relates to HeLa. As to the kind of experiment: Cytotoxicity against human HeLa cells after 72 hrs by acid phosphatase assay. It is filed as functional, cell-based. The essentials: (§1)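 Cells grown in DMEM with 10% FCS, penicillin and streptomycin at 37 °C, 5% CO2. Seeded at 2000 cells/well in 96-well plates and exposed to compound or left untreated for 72 h.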
In a further assay the test system is Huh-7. The assay can be described thus: Cytotoxicity against human HuH7 cells after 72 hrs by acid phosphatase assay. It is filed as functional, cell-based. Particulars: Huh-7, 72 h. The essentials: as §1
Another assay has as its system HCT-116. As to the kind of experiment: Cytotoxicity against human HCT116 cells after 72 hrs by acid phosphatase assay. It is filed as functional, cell-based. The settings on record: HCT-116, 72 h. The method in brief: as §1
In another assay the test system is C6. The assay can be described thus: Cytotoxicity against rat C6 cells after 72 hrs by acid phosphatase assay. It is filed as functional, cell-based. The settings on record: C6, 72 h. The essentials: as §1
In a further assay the test system is LoVo. The assay can be described thus: Cytotoxicity against human LoVo cells after 72 hrs by acid phosphatase assay. Format: functional, cell-based. The essentials:
as §1

Assay [1] can be described thus: Antioxidant activity assessed as inhibition of peroxide formation using iron/ascorbate system. Format: functional. The method in brief: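 Linoleic acid (100 mg) emulsified with Tween 20 in 50 mM Tris pH 7.4. Emulsion mixed with iron/ascorbate (30 µM FeCl3, 200 µM ascorbic acid, made daily) and methanolic compound, giving ca. 0, 1, 4, 10 ppm final. Tubes held on ice, then 37 °C for 5 and 30 min. Conjugated diene hydroperoxide read at 234 nm after MeOH dilution. BHT 2000 ppm control. Triplicates.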

In brackets after ≈: the same amount, converted by molar mass. Activity calls are given as the source filed them. No cut-off for these calls is given here.

As for `CCC/C=C/C/C=C\CCCCCCCCCc1cc(O)ccc1O`, the IC50 (usually the concentration that inhibits the measured activity by half) in the assay with HeLa was determined as 4.6 µg/mL (≈ 13.4 µM); in the assay with Huh-7 it was 6 µg/mL (≈ 17.4 µM); in the assay with HCT-116, 3.5 µg/mL (≈ 10.2 µM); in the assay on C6, 1 µg/mL (≈ 2.9 µM); with LoVo it was 5.6 µg/mL (≈ 16.3 µM). In addition, the result in assay [1] was Active.
As to `C/C=C/C=C/C/C=C\CCCCCCCCCc1cc(O)ccc1O`, the IC50 in the assay with HeLa turned out to be 2.8 µg/mL (≈ 8.17 µM); in the assay on Huh-7, 3.9 µg/mL (≈ 11.4 µM); in the assay with HCT-116, 2 µg/mL (≈ 5.84 µM); with C6 it was 0.9 µg/mL (≈ 2.63 µM); with LoVo, 4.5 µg/mL (≈ 13.1 µM). Besides, in assay [1], the result was Active.
As to `CCCCCC/C=C\CCCCCCCCCc1cc(O)ccc1O`, the IC50 in the assay on HeLa stood at 4.7 µg/mL (≈ 13.6 µM); with Huh-7, 6.4 µg/mL (≈ 18.5 µM); in the assay with HCT-116 it was 3.4 µg/mL (≈ 9.81 µM); with C6 it was 1.1 µg/mL (≈ 3.17 µM); with LoVo, 2.9 µg/mL (≈ 8.37 µM). Also, in assay [1], the outcome was Active.
